Activity calls are given as the source filed them. The calls are words filed in the database; no cut-off is given here.

The values below come from ChEMBL document CHEMBL3259537, “Design of a truncated cardiotoxin-I analogue with potent insulinotropic activity” (J Med Chem, 2014).

Data set [1] can be described thus: Cytotoxicity against rat INS-1E cells by LDH assay. In kind it is cell-based. The method in brief:
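INS-1E cells were seeded at 2×10^4 cells/well and grown 24 h at 37 °C, then exposed to increasing peptide concentrations in serum-free medium. LDH released into the medium from dead cells was measured with a commercial kit and expressed as % of maximum LDH release after cell lysis.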

Data set [2] is described as follows: Induction of intracellular calcium release in rat INS-1E cells by fluorescence assay. In kind it is functional, cell-based. In outline: (§1)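 INS-1E cells were harvested by scraping (5×10^5 cells/mL) and loaded 30 min at 37 °C with 4 μM Fura-2-AM plus 2.5 mM probenecid in KRBH (10 mM glucose, pH 7.4). After washing, 20000 cells/well were read immediately after peptide addition (10^-12–10^-5 M range) at excitation 340/380 nm, emission 495 nm. [Ca2+]i was calculated by the Grynkiewicz equation (Kd 225 nM).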

The test system of data set [3] is INS-1E. Nature of the data set: Inhibition of [86]-Rb+-efflux in rat INS-1E cells at 10^8 to 10'6 M incubated for 30 mins followed by high-phosphate buffer addition by scintillation counting analysis. In kind it is functional, cell-based. The note with it: in the assay text read “high-potassium” for “high-phosphate”. The method in brief: (§2)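 INS-1E cells (2×10^5/well) were loaded overnight at 37 °C with 86RbCl (0.02 µCi/mL) in medium. They were then incubated 30 min at 37 °C in low-K buffer (4.6 mM KCl, pH 7.4) ± peptide, switched to high-K buffer (140 mM KCl) ± peptide, and efflux was followed over time by scintillation counting. Efflux is % of total 86Rb+ (medium plus cells); IC50 values are from three independent experiments in triplicate.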

The next data set relates to Aorta. Nature of the data set: Induction of rat aortic ring contraction at 10'5 M. It counts as functional, tissue-based.
Data set [4] has as its system INS-1E. The experiment in a line: Insulinotropic activity in rat INS-1E cells assessed as insulin exocytosis after 2 hrs by RIA in presence of ATP depletor 2-deoxy-D-glucose. It counts as functional, cell-based. The method in brief: (§3)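 INS-1E cells (2×10^5/well) were seeded 2 days before use. They were starved 2 h in glucose-free KRBH with 0.1% BSA, washed, and held another 30 min at 37 °C. Cells were then incubated 2 h at 37 °C with peptide, with 20 mM glucose or without glucose. Secreted insulin in the medium was measured by RIA against a rat insulin standard.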

In data set [5] the test system is INS-1E. Nature of the data set: Effect on NGF-induced intracellular calcium release in rat INS-1E cells at 10^-9 M by fluorescence assay. It counts as functional, cell-based. (Calcium flux is commonly read through the fluorescence of an indicator in the cells.)
The test system of data set [6] is INS-1E. Nature of the data set: Induction of intracellular calcium release in rat INS-1E cells at 10^-6 M by fluorescence assay. It counts as functional, cell-based. In outline:
as §1

Data set [7] has as its system INS-1E. The experiment in a line: Insulinotropic activity in rat INS-1E cells assessed as insulin exocytosis after 2 hrs by RIA in presence of Ca2+ channel blocker nifedipine. In kind it is functional, cell-based. The method in brief:
as §3

Data set [8] deals with INS-1E. Nature of the data set: Insulinotropic activity in rat INS-1E cells assessed as insulin exocytosis after 2 hrs by RIA in presence of glucose. In kind it is functional, cell-based. The method in brief: as §3
The test system of data set [9] is INS-1E. Nature of the data set: Insulinotropic activity in rat INS-1E cells assessed as insulin exocytosis after 2 hrs by RIA in presence of adenylyl cyclase inhibitor 2',5'-dideoxy-adenosine. It counts as functional, cell-based. In outline:
(§4)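 INS-1E cells (2×10^5/well) were pretreated 30 min with H89 (40 μM) or 2',5'-dideoxyadenosine (50 μM). They were then starved 2 h plus 30 min in glucose-free KRBH/0.1% BSA and incubated 2 h at 37 °C with peptide ± 20 mM glucose. Insulin in the medium was quantified by RIA against a rat insulin standard.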

Data set [10] deals with INS-1E. Nature of the data set: Insulinotropic activity in rat INS-1E cells assessed as insulin exocytosis after 2 hrs by RIA in presence of K-ATP channel opener diazoxide. In kind it is functional, cell-based. In outline:
as §3

In data set [11] the test system is INS-1E. Nature of the data set: Insulinotropic activity in rat INS-1E cells assessed as insulin exocytosis after 2 hrs by RIA in presence of PKA inhibitor H89. In kind it is functional, cell-based. In outline: as §4
The test system of data set [12] is INS-1E. The experiment in a line: Insulinotropic activity in rat INS-1E cells assessed as insulin exocytosis at 10^-6 M after 2 hrs by RIA. In kind it is functional, cell-based. The method in brief:
as §3

In data set [13] the test system is INS-1E. The experiment in a line: Inhibition of [86]-Rb+-efflux in rat INS-1E cells incubated for 30 mins followed by high-phosphate buffer addition by scintillation counting analysis. It counts as functional, cell-based. Conditions: in the assay text read “high-potassium” for “high-phosphate”. In outline: as §2
The test system of data set [14] is INS-1E. The experiment in a line: Effect on NGF-induced intracellular calcium release in rat INS-1E cells at 10^-8 to 10^-5 M by fluorescence assay. In kind it is functional, cell-based.

Regarding `CC(C)C[C@@H]1NC(=O)[C@H](CO)NC(=O)[C@H](CC(N)=O)NC(=O)[C@H](CCCCN)NC(=O)[C@@H]2CCCN2C(=O)[C@@H](NC(=O)[C@@H](N)C(C)C)CSSC[C@@H](C(=O)N[C@H]2CSSC[C@H](C(=O)N[C@@H](CC(N)=O)C(=O)O)NC(=O)[C@H](CCCNC(=N)N)NC(=O)[C@H](CC(=O)O)NC(=O)[C@H]([C@@H](C)O)NC(=O)[C@H](CC(N)=O)NC2=O)NC(=O)[C@H](C(C)C)NC(=O)[C@H](Cc2ccc(O)cc2)NC(=O)[C@H](CCCCN)NC(=O)[C@H](C(C)C)NC(=O)[C@H](CC(C)C)NC1=O`, the Activity entry in data set [1] is listed as “Non-toxic”. For the same molecule, the EC50 (in general, the concentration at which the effect is half-maximal) in data set [2] is 2.14 nM.
Turning to `CN(CCc1ccc(Cl)c(Cl)c1)CC(O)COc1ccc(NS(C)(=O)=O)cc1` (stereo unspecified), the inhibition result in the data set on INS-1E [3] was “Active”.
As to `CC(C)C[C@@H]1NC(=O)[C@H](CO)NC(=O)[C@H](CC(N)=O)NC(=O)[C@H](CCCCN)NC(=O)[C@@H]2CCCN2C(=O)[C@@H](NC(=O)[C@@H](N)C(C)C)CSSC[C@@H](C(=O)N[C@H]2CSSC[C@H](C(=O)N[C@@H](CC(N)=O)C(=O)O)NC(=O)[C@H](CCCNC(=N)N)NC(=O)[C@H](CC(=O)O)NC(=O)[C@H]([C@@H](C)O)NC(=O)[C@H](CC(N)=O)NC2=O)NC(=O)[C@H](CCCCN)NC(=O)[C@H](Cc2ccc(O)cc2)NC(=O)[C@H](CCCCN)NC(=O)[C@H](C(C)C)NC(=O)[C@H](CC(C)C)NC1=O`, the outcome with Aorta, in the data set with INS-1E [5] and in the data set with INS-1E [7] was inactive. Also, the outcome in the data set on INS-1E [4], with INS-1E [6], in the data set with INS-1E [10], in the data set with INS-1E [12] and with INS-1E [14] was Active. The Activity result in the data set with INS-1E [8] is “Dose-dependent effect”; with INS-1E [9], “Dose-dependent effect”; in the data set with INS-1E [11], “Dose-dependent effect”; in the data set on INS-1E [13], “Dose-dependent effect”; in data set [1] it was “Non-toxic”.
